Data on one molecule can be found in ChEMBL document CHEMBL4024790 (J Med Chem, 2018).

Data set [1] has as its system Liver. Description: Drug metabolism in dog liver microsomes assessed as 3-(7-methyl-5-(1-methyl-5-(5-(trifluoromethyl)pyridin-2-yl)-1H-pyrazol-4-yl)imidazo[1,5-f][1,2,4]triazin-4-ylamino)propanoic acid formation at 1 to 50 uM after 1 hr by LC-MS/MS analysis. Format: ADME, Canis lupus familiaris, microsome. The gist of the method: (§1)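 Rat, dog or human liver microsomes or hepatocytes (P450 0.35–0.5 µM final) incubated with compound at 1, 10 or 50 µM in 100 mM phosphate buffer with 1 mM NADP regenerating system, 37°C for 1 h; quenched with 4 volumes acetonitrile, centrifuged, supernatant evaporated, reconstituted in 5% aqueous acetonitrile and analysed by reversed-phase LC.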
(In general: Liver microsomes are a subcellular fraction often used to study metabolism.)

Data set [2] in a line: Passive permeability in RRCK cells. Format: ADME, cell-based, Canis lupus familiaris, MDCKII-LE. The following applies: dog, MDCK; read-out: permeability.
Data set [3] is described as follows: 1-octanol/phosphate buffer solution partition coefficient, log D of the compound at pH 7.4 after 1 hr by LC-MS/MS method. Format: physicochemical.
The test system of data set [4] is Rattus norvegicus. Description: Reversal of ketamine-induced working memory deficit in Long Evans rat at 1 mg/kg, sc by radial arm maze assay. Format: functional, organism-based. The gist of the method: (§2)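 Rats trained in a radial arm maze working-memory task, with deficit induced by ketamine. Compound dosed sc; errors compared with vehicle + ketamine. N = 20–23 per group, Hochberg test. Cbu at the tested doses estimated from satellite pharmacokinetic animals.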

A short description of data set [5]: Apparent intrinsic clearance in human liver microsomes. Format: ADME, microsome. The conditions noted are these: read-out: CLH(app).
Data set [6] concerns Rattus norvegicus. Description: Effect on spontaneous locomotor activity in Long Evans rat at 0.32 to 3.2 mg/kg, sc. Format: ADME, organism-based. The conditions noted are these: in vivo. In outline: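 Rats dosed SC at 0.32, 1.0 and 3.2 mg/kg; conditioned avoidance responding also run in combination with risperidone 0.032 mg/kg.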
A short description of data set [7]: Tmax in beagle dog at 5 mg/kg, po administered via gavage by LC-MS/MS analysis. The following applies: in vivo. It counts as ADME, organism-based, Canis lupus familiaris.
For data set [8], the system named is Rattus norvegicus. The data set can be described thus: Reversal of ketamine-induced working memory deficit in Long Evans rat assessed as unbound brain concentration required to show effect at 0.32 mg/kg, sc by radial arm maze assay. It counts as functional, organism-based. The gist of the method: as §2
The target of data set [9] is T1, cGMP-dependent 3',5'-cyclic phosphodiesterase (Rattus norvegicus, UniProt Q01062).
T1 sequence (Q01062 whole entry): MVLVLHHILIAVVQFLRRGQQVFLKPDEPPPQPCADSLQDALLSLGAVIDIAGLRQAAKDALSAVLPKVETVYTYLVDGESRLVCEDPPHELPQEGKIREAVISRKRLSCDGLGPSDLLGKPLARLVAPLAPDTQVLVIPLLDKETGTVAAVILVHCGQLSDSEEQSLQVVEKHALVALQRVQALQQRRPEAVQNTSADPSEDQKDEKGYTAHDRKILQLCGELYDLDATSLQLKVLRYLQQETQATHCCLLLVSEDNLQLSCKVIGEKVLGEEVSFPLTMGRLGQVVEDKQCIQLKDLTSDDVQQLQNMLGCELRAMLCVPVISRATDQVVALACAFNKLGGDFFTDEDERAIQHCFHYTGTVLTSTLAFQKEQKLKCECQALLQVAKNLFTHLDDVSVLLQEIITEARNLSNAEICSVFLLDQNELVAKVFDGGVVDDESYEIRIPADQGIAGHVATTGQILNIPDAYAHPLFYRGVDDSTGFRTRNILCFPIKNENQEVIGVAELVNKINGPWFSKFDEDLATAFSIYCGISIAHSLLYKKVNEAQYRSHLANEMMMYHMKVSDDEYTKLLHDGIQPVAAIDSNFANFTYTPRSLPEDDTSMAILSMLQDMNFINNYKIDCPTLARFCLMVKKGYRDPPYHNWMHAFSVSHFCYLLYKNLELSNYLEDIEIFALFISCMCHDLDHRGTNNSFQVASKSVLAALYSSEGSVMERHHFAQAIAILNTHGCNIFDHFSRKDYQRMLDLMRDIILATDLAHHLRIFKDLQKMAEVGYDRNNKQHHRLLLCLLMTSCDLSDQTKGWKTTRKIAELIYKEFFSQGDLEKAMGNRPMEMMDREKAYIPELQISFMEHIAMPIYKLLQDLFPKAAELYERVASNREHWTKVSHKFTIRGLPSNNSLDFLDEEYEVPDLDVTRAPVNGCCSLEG
The data set can be described thus: Displacement of radiolabeled 4-(azetidin-1-yl)-3-[5-[4-(trifluoromethyl)phenyl]-1H-pyrazol-4-yl]-1-(tritritiomethyl)pyrazolo[3,4-d]pyrimidine from PDE2A in rat striatal membranes after 30 mins by liquid scintillation counting method. It counts as cell membranes, Striatum, Membrane.

Data set [10] in a line: Cmax in Wistar Han rat at 1 mg/kg, iv by LC-MS/MS analysis. It counts as ADME, organism-based. Set-up: dose 1 mg/kg, route intravenous. The conditions noted are these: in vivo. In outline:
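Male Wistar-Han rats given single 1 mg/kg IV; beagle dogs 0.3 mg/kg IV; solution in 20% (w/v) sulfobutyl ether β-cyclodextrin with hydrochloric acid, 1 mL/kg (rat) or 0.4 mL/kg (dog). Blood via carotid artery cannula between 2 min and 24 h into EDTA tubes; plasma analysed by LC-MS/MS with positive electrospray.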

Data set [11] relates to Rattus norvegicus. Description: Reversal of ketamine-induced working memory deficit in Long Evans rat at 0.032 to 0.32 mg/kg, sc by radial arm maze assay.
Data set [12] is described as follows: Ratio of unbound brain concentration to unbound plasma concentration in po dosed Cynomolgus monkey. It counts as ADME, organism-based, Macaca fascicularis. The following applies: brain and plasma, read-out: K(p,uu,brain).
The nature of data set [13]: AUC (0 to infinity) in beagle dog at 0.3 mg/kg, iv by LC-MS/MS analysis. Format: ADME, organism-based, Canis lupus familiaris. Set-up: dose 0.3 mg/kg, route intravenous, time infinity. The conditions noted are these: in vivo. In outline:
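Dogs received a single IV dose as a solution in 20% (w/v) sulfobutylether-β-cyclodextrin with hydrochloric acid, at 0.4 mL/kg. Blood was drawn by carotid artery cannula into K3EDTA at set times from 2 min to 24 h. Plasma was acetonitrile-precipitated with internal standard and run by positive-ESI LC-MS/MS against standards of 0.61–1250 ng/mL. AUC was extrapolated from time 0 to infinity.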

The species entered for a further data set is Mus musculus. Description: Increase in cGMP level in CD-1 mouse brain striatum assessed as unbound brain concentration required to show the effect by immunoassay. It counts as functional. The gist of the method: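 CD-1 mice given compound; brains fixed by focused microwave irradiation, and cortex, striatum and hippocampus dissected and homogenized in 0.5 N HCl, then centrifuged. cGMP in the supernatant measured by enzyme immunoassay. Unbound brain concentration taken from satellite animals. Dose-response and time-course data combined, and a linear Cbu–cGMP model fitted. The Cbu E50 is the projected Cbu giving a 50% rise in cGMP. Statistics by one-way ANOVA with Fisher's PLSD, p<0.05.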

Data set [14] concerns Liver. The data set can be described thus: Drug metabolism in dog liver microsomes assessed as 1-(7-methyl-5-(1-methyl-5-(5-(trifluoromethyl)pyridin-2-yl)-1H-pyrazol-4-yl)imidazo[1,5-f][1,2,4]triazin-4-yl)azetidin-3-ol formation at 1 to 50 uM after 1 hr by LC-MS/MS analysis. Format: ADME, Canis lupus familiaris, microsome. In outline: as §1
The test system of data set [15] is Liver. The data set can be described thus: Drug metabolism in rat liver microsomes assessed as 1-(7-methyl-5-(1-methyl-5-(5-(trifluoromethyl)pyridin-2-yl)-1H-pyrazol-4-yl)imidazo[1,5-f][1,2,4]triazin-4-yl)azetidin-3-ol formation at 1 to 50 uM after 1 hr by LC-MS/MS analysis. Format: ADME, microsome. In outline: as §1

As a reminder, the logD is the decadic logarithm of the distribution of all forms, ionised or not, between an organic phase and buffer at a given pH. The Tmax is the time at which the peak concentration occurs. Usually Ki stands for the dissociation constant of the complex between target and ligand, obtained from inhibition or displacement. By Cmax is commonly meant the maximum level reached in the sampled fluid or tissue. One may read the AUC(0-inf) as the area under the concentration-time curve extrapolated to infinity.

Molecules are shown by their SMILES. Active and inactive are the calls of the source. The calls are words filed in the database; no cut-off is given here.

`Cc1nc(-c2cnn(C)c2-c2ccc(C(F)(F)F)cn2)c2c(N3CCC3)ncnn12` [PF-05180999]: the Drug metabolism result in the data set on Liver [1], in the data set on Liver [14] and with Liver [15] was “Metabolite_Detected” throughout. Also, the Papp in data set [2] came out at 26 ×10⁻⁶ cm/s. This molecule also came in with a logD at 1 h in [3] of 2.3. Besides, the result in the data set with Rattus norvegicus [4] was inactive. Moreover, the CLint scaled in [5] came out at 52 mL/min/kg. Besides, in the data set on Rattus norvegicus [6], the Activity entry is “Non-Toxic”. For the same molecule, in data set [7], the time of peak concentration (Tmax) is 15 min. Moreover, the Drug uptake(free) in the data set on Rattus norvegicus [8] came to 12.5 nM. Further, in data set [9], the Ki worked out at 4.2 nM. The same molecule gave a Cmax in data set [10] of 1020 ng/mL. For the same molecule, in the data set with Rattus norvegicus [11], the outcome was Active. Further, in data set [12], the Kp uu was 0.6. Also, the total exposure AUC(0-inf) in [13] amounted to 431 ng·h/mL. Moreover, the fEC50 in the data set filed under Mus musculus turned out to be 98 nM.
